Assay results as given in article PMC6355468 (Journal of Pharmaceutical Analysis, 2018).
Where two headings read alike, the source gives them in different places.

Key:
[1] = assay type: physicochemical, rat
[2] = Rat pharmacokinetic study of DZ2002; assay type: in vivo, Sprague-Dawley rats
In short: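 Sprague-Dawley rats (230–280 g), four groups of 3 male + 3 female. Single tail-vein bolus of 5 mg/kg (normal saline), or single gavage doses of 5, 10 or 25 mg/kg. Blood (~100 μL) drawn at 0, 5, 15, 30 min and 1, 2, 4, 6, 8, 11, 24 h into heparinized tubes holding 400 μL methanol with 500 nM internal standard, then centrifuged. Parent and acid metabolite measured by LC-MS/MS. Non-compartmental analysis; F from dose-normalized po/iv AUC0–∞, either parent alone or parent plus acid.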

[3] = tested on: rat blood carboxylesterases; assay type: in vitro ADME; settings: up to 30 min
In short: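 Fresh rat blood (200 μL) mixed first with 400 μL methanol, then test compound added. Incubated at 23 °C for 0, 2, 5, 10, 15 and 30 min in triplicate, then centrifuged. Supernatants analysed by LC-MS/MS (Synergi Fusion-RP column, water/methanol ammonium formate–formic acid gradient) for the acid metabolite.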

[4] = both, Sprague-Dawley, rat, blood, po
[5] = female, Sprague-Dawley, rat, blood, iv, 5 mg/kg
[6] = female, Sprague-Dawley, rat, blood, po, 5 mg/kg
[7] = female, Sprague-Dawley, rat, blood, po, 10 mg/kg
[8] = female, Sprague-Dawley, rat, blood, po, 25 mg/kg
[9] = male, Sprague-Dawley, rat, blood, iv, 5 mg/kg
[10] = male, Sprague-Dawley, rat, blood, po, 5 mg/kg
[11] = male, Sprague-Dawley, rat, blood, po, 10 mg/kg
[12] = male, Sprague-Dawley, rat, blood, po, 25 mg/kg
[13] = rats, intravenous DZ2002 at 5 mg/kg
[14] = after three cycles of freeze and thaw of −70 °C↔23 °C, 80 nM
[15] = after three cycles of freeze and thaw of −70 °C↔23 °C, 8000 nM
[16] = in rat blood at 23 °C for 4 h, 80 nM
[17] = in rat blood at 23 °C for 4 h, 8000 nM
[18] = in rat blood at −70 °C for 60 days, 80 nM
[19] = in rat blood at −70 °C for 60 days, 8000 nM
[20] = in supernatant of methanol-treated rat blood at 10 °C for 24 h, 80 nM
[21] = in supernatant of methanol-treated rat blood at 10 °C for 24 h, 8000 nM

For “3-(6-amino-9H-purin-9-yl)-2,2-diethylpropanoic acid [Internal standard, reference compound]”, the “Stability, response (%Control)” value ([1]; after three cycles of freeze and thaw of −70 °C↔23 °C, 500 nM) was “(98.4) %Control”, the “Stability, response (%Control)” value ([1]; in rat blood at 23 °C for 4 h, 500 nM) was “(108) %Control” and the “Stability, response (%Control)” value ([1]; in rat blood at −70 °C for 60 days, 500 nM) was “(104) %Control”. The “Stability, response (%Control)” value ([1]; in stock solutions at −70 °C for 6 months, internal standard (500 nM)) was “(97.9) %Control” and the “Stability, response (%Control)” value ([1]; in supernatant of methanol-treated rat blood at 10 °C for 24 h, 500 nM) was “(106) %Control”.
In the case of `COC(=O)[C@@H](O)CCn1cnc2c(N)ncnc21` [DZ2002, Methyl (S)-4-(6-amino-9H-purin-9-yl)-2-hydroxybutanoate], the bioavailability [2, 4] is reported as 90 to 159%, the half-life [2, 4] is reported as 18 to 54 min and the “F1 (oral bioavailability, from AUC of DZ2002)” value ([2]; female rat, oral DZ2002 at 5 mg/kg vs iv 5 mg/kg) is reported as 145 ± 27%. The “F1 (oral bioavailability, from AUC of DZ2002)” value ([2]; female rat, oral DZ2002 at 10 mg/kg vs iv 5 mg/kg) was 90 ± 27%, the “F1 (oral bioavailability, from AUC of DZ2002)” value ([2]; female rat, oral DZ2002 at 25 mg/kg vs iv 5 mg/kg) was 118 ± 41% and the AUC(0-inf) [2, 5] was 0.68 ± 0.396 µM·h. For the same compound, the AUC(0-t) [2, 5] was 0.66 ± 0.376 µM·h, the MRT [2, 5] was 9 ± 3.6 min and the Vd [2, 5] was 4.59 ± 0.96 L/kg. It also gave a clearance [2, 5] of 590 mL/min/kg, a concentration at 5 min [2, 5] of 3.03 ± 1.45 µM and a half-life [2, 5] of 9 ± 6.6 min. The AUC(0-inf) [2, 6] was 0.985 ± 0.184 µM·h, the AUC(0-t) [2, 6] was 0.963 ± 0.182 µM·h and the Cmax [2, 6] was 2.72 ± 0.418 µM. The MRT [2, 6] was 25.8 ± 6.6 min, the Tmax [2, 6] was 4.8 min and the half-life [2, 6] was 18.6 ± 7.2 min. For the same compound, the AUC(0-inf) [2, 7] was 1.23 ± 0.348 µM·h, the AUC(0-t) [2, 7] was 1.18 ± 0.366 µM·h and the Cmax [2, 7] was 2.13 ± 0.742 µM. For the same compound, the MRT [2, 7] was 44.4 ± 9.6 min, the Tmax [2, 7] was 8.4 ± 6 min and the half-life [2, 7] was 32.4 ± 10.8 min. For the same compound, the AUC(0-inf) [2, 8] was 4.02 ± 1.4 µM·h, the AUC(0-t) [2, 8] was 3.95 ± 1.43 µM·h and the Cmax [2, 8] was 8.49 ± 2.49 µM. For the same compound, the MRT [2, 8] was 40.2 ± 13.8 min, the Tmax [2, 8] was 4.8 min and the half-life [2, 8] was 42.6 ± 25.2 min. For the same compound, the “F1 (oral bioavailability, from AUC of DZ2002)” value ([2]; male rat, oral DZ2002 at 5 mg/kg vs iv 5 mg/kg) was 157 ± 18%, the “F1 (oral bioavailability, from AUC of DZ2002)” value ([2]; male rat, oral DZ2002 at 10 mg/kg vs iv 5 mg/kg) was 146 ± 20% and the “F1 (oral bioavailability, from AUC of DZ2002)” value ([2]; male rat, oral DZ2002 at 25 mg/kg vs iv 5 mg/kg) was 159 ± 48%. It also gave an AUC(0-inf) [2, 9] of 0.504 ± 0.146 µM·h, an AUC(0-t) [2, 9] of 0.495 ± 0.142 µM·h and an MRT [2, 9] of 6.6 ± 1.2 min. For the same compound, the Vd [2, 9] was 4.5 ± 1.22 L/kg, the clearance [2, 9] was 707 mL/min/kg and the concentration at 5 min [2, 9] was 2.46 ± 0.597 µM. The half-life [2, 9] was 4.8 ± 0.6 min, the AUC(0-inf) [2, 10] was 0.79 ± 0.092 µM·h and the AUC(0-t) [2, 10] was 0.729 ± 0.052 µM·h. It also gave a Cmax [2, 10] of 1.38 ± 0.457 µM, an MRT [2, 10] of 40.2 ± 19.2 min and a Tmax [2, 10] of 11.4 ± 6 min. For the same compound, the half-life [2, 10] was 27 ± 13.8 min, the AUC(0-inf) [2, 11] was 1.47 ± 0.199 µM·h and the AUC(0-t) [2, 11] was 1.41 ± 0.171 µM·h. For the same compound, the Cmax [2, 11] was 2.36 ± 1.1 µM, the MRT [2, 11] was 49.8 ± 14.4 min and the Tmax [2, 11] was 8.4 ± 6 min. The half-life [2, 11] was 40.8 ± 29.4 min, the AUC(0-inf) [2, 12] was 4 ± 1.21 µM·h and the AUC(0-t) [2, 12] was 3.85 ± 1.15 µM·h. The Cmax [2, 12] was 4.02 ± 0.898 µM, the MRT [2, 12] was 72 ± 22.2 min and the Tmax [2, 12] was 8.4 ± 6 min. For the same compound, the half-life [2, 12] was 55.8 ± 16.2 min, the “Systemic clearance (CLtot,b) exceeding rat cardiac output (17.8 L/h/kg)” value [2, 13] was “around 2 times” and the “Systemic clearance (CLtot,b) exceeding rat hepatic blood flow rate (3.31 L/h/kg)” value [2, 13] was “around 13 times”. For the same compound, the “Formation of DZA in methanol-treated rat blood spiked with DZ2002” value ([3]; 400 μL methanol to 50–200 μL rat blood, 23 °C) was “undetected”, the “Stability of DZ2002 in rat blood” value ([3]; freshly collected rat blood, 1000 nM, 23 or 37 °C) was “quickly transformed into its acid metabolite DZA” and the “Stability, response (%Control)” value [1, 14] was “(108) %Control”. For the same compound, the “Stability, response (%Control)” value [1, 15] was “(102) %Control”, the “Stability, response (%Control)” value [1, 16] was “(93.6) %Control” and the “Stability, response (%Control)” value [1, 17] was “(102) %Control”. The “Stability, response (%Control)” value [1, 18] was “(94.6) %Control”, the “Stability, response (%Control)” value [1, 19] was “(92.4) %Control” and the “Stability, response (%Control)” value [1, 20] was “(108) %Control”. For the same compound, the “Stability, response (%Control)” value [1, 21] was “(108) %Control”.
`Nc1ncnc2c1ncn2CCC(O)C(=O)O` (stereo not shown) [DZA, 4-(6-amino-9H-purin-9-yl)-2-hydroxybutyric acid] showed a half-life [2, 4] of 78 to 306 min, an AUC(0-inf) [2, 5] of 4.8 ± 0.3 µM·h and an AUC(0-t) [2, 5] of 4.71 ± 0.34 µM·h. For the same compound, the MRT [2, 5] was 30.6 ± 1.8 min, the concentration at 5 min [2, 5] was 15.5 µM and the half-life [2, 5] was 73.2 ± 26.4 min. For the same compound, the AUC(0-inf) [2, 6] was 4.36 ± 0.701 µM·h, the AUC(0-t) [2, 6] was 4.27 ± 0.669 µM·h and the Cmax [2, 6] was 6.49 ± 1.04 µM. It also gave an MRT [2, 6] of 60.6 ± 5.4 min, a Tmax [2, 6] of 11.4 ± 6 min and a half-life [2, 6] of 124 ± 68.4 min. For the same compound, the AUC(0-inf) [2, 7] was 7.81 ± 0.846 µM·h, the AUC(0-t) [2, 7] was 7.6 ± 1.03 µM·h and the Cmax [2, 7] was 7.23 ± 1.98 µM. The MRT [2, 7] was 97.8 ± 44.4 min, the Tmax [2, 7] was 16.8 ± 12.6 min and the half-life [2, 7] was 233 ± 225 min. The AUC(0-inf) [2, 8] was 18.4 µM·h, the AUC(0-t) [2, 8] was 17.6 µM·h and the Cmax [2, 8] was 19.8 µM. The MRT [2, 8] was 177 ± 166 min, the Tmax [2, 8] was 11.4 ± 6 min and the half-life [2, 8] was 305 ± 218 min. The AUC(0-inf) [2, 9] was 5.03 ± 0.212 µM·h, the AUC(0-t) [2, 9] was 4.94 ± 0.226 µM·h and the MRT [2, 9] was 33.6 ± 16.8 min. The concentration at 5 min [2, 9] was 15.3 µM, the half-life [2, 9] was 96.6 ± 104 min and the AUC(0-inf) [2, 10] was 3.9 ± 0.501 µM·h. It also gave an AUC(0-t) [2, 10] of 3.77 ± 0.608 µM·h, a Cmax [2, 10] of 5.23 ± 2.59 µM and an MRT [2, 10] of 74.4 ± 40.8 min. It also gave a Tmax [2, 10] of 19.8 ± 8.4 min, a half-life [2, 10] of 79.8 ± 38.4 min and an AUC(0-inf) [2, 11] of 6.81 ± 0.223 µM·h. The AUC(0-t) [2, 11] was 6.71 ± 0.267 µM·h, the Cmax [2, 11] was 7.03 ± 1.05 µM and the MRT [2, 11] was 78.6 ± 11.4 min. The Tmax [2, 11] was 19.8 ± 8.4 min, the half-life [2, 11] was 87.6 ± 13.8 min and the AUC(0-inf) [2, 12] was 18.4 µM·h. The AUC(0-t) [2, 12] was 18.1 µM·h, the Cmax [2, 12] was 16 µM and the MRT [2, 12] was 96 ± 18.6 min. The Tmax [2, 12] was 25.2 ± 8.4 min, the half-life [2, 12] was 167 ± 82.8 min and the “Stability, response (%Control)” value [1, 14] was “(98.1) %Control”. For the same compound, the “Stability, response (%Control)” value [1, 15] was “(89.5) %Control”, the “Stability, response (%Control)” value [1, 16] was “(95.2) %Control” and the “Stability, response (%Control)” value [1, 17] was “(97.5) %Control”. The “Stability, response (%Control)” value [1, 18] was “(108) %Control”, the “Stability, response (%Control)” value [1, 19] was “(112) %Control” and the “Stability, response (%Control)” value [1, 20] was “(106) %Control”. For the same compound, the “Stability, response (%Control)” value [1, 21] was “(109) %Control”.
